Results of several laboratories.
Lines come from different studies, so protocols differ.
Read-out: enzyme activity
Mode: inhibitor
RET V804L: Proto-oncogene tyrosine-protein kinase receptor Ret (RET, Homo sapiens, UniProt P07949, V804L)
RET: Proto-oncogene tyrosine-protein kinase receptor Ret (RET, Homo sapiens, UniProt P07949)

| Structure (SMILES) | target | assay | setting | inhibition |
| --- | --- | --- | --- | --- |
| C=CC(=O)Nc1cc(Nc2nccc(Nc3cc(Cl)c(F)cc3C(C)(C)O)n2)c(OC)cc1N1CC[C@@H](N(C)C)C1 | RET V804L |  | 1 µM | 8% |
| CNC(=O)c1cc2c(Oc3ccc(NC(=O)C4(C(=O)Nc5ccc(F)cc5)CC4)cc3)ccnc2cc1OC | RET | radiometric | 1 µM | 98% |
| CNCc1ccc(-c2cc(-c3nc(-c4ccc(S(=O)(=O)C(C)C)cc4)cnc3N)on2)cc1 | RET |  | 0.4 µM | 22% |
| CC/C(=N\NC(=O)NCc1cccc(O)c1)c1ccc(O)c(C)c1O | Proto-oncogene tyrosine-protein kinase receptor Ret (RET, Homo sapiens, UniProt P07949, M918T) |  | 0.1 µM | 1.1% |
| COc1cc2ncnc(Nc3ccc(Oc4ccccc4)c(C)c3C)c2cc1OC | RET V804L |  | 1 µM | 2% |
| COc1cc(-c2cc(-c3ccc(N4CCNCC4)cc3)cnc2N)cc(OC)c1OC | RET V804L |  | 0.1 µM | 2% |
| COc1cc2ncnc(Nc3ccc(Oc4ccccc4)cc3C)c2cc1OC | Proto-oncogene tyrosine-protein kinase receptor Ret (RET, Homo sapiens, UniProt P07949, Y791F) |  | 1 µM | 36% |
| COc1cc2nccc(Oc3ccc(NC(=O)c4c5n(n(-c6ccc(F)cc6)c4=O)CCCC5)cc3)c2cc1OC | RET |  | 0.1 µM | 15% |
